# Laboratory results as given in ChEMBL document CHEMBL2176900, “Design and synthesis of a novel series of bicyclic heterocycles as potent γ-secretase modulators” (J Med Chem, 2012).
# The source made the active and inactive calls. The rule behind the calls is not given here.
# Key:
# Rattus norvegicus [1] = assay: Antialzheimer activity in Sprague-Dawley rat assessed as amyloid beta 38 level in brain at 10 mg/kg, po at 7 hrs by ELISA relative to control; assay type: functional
# Summary of the method: (§1)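 Male Sprague-Dawley rats (180-220 g), fasted overnight, were given 10 mg/kg by gastric intubation as a 5 mg/mL suspension in 0.5% methocellulose. At 2, 4, 7 and 25 h, 50 μL CSF was taken from the cisterna magna under isoflurane, then brain was collected. Aβ37/38/40/42 were measured by MesoScale Discovery sandwich immunoassays. Results are mean % change versus T = 0 h, n = 5.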
# Rattus norvegicus [2] = assay: Antialzheimer activity in Sprague-Dawley rat assessed as amyloid beta 37 level in brain at 10 mg/kg, po at 4 hrs by ELISA relative to control; assay type: functional; summary of the method: as §1
# [3] = Plasma concentration in beagle dog at 20 mg/kg, po at 8 hrs; assay type: ADME, organism-based, Canis lupus familiaris; set-up: dose 20 mg/kg, route oral
# [4] = Drug uptake in CD1 mouse brain at 30 mg/kg, po at 24 hrs by LC-MS/MS analysis; assay type: ADME, organism-based; set-up: dose 30 mg/kg, route oral; details: read-out: Drug uptake
# Summary of the method: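 Overnight-fasted male CD1 mice received one oral dose (10 or 30 mg/kg) in 20% Captisol. After sacrifice, the left brain hemisphere was stored at −18 °C. Compound level was quantified by a qualified LC-MS/MS method, alongside EDTA plasma spun at 1900g, 4 °C. n = 4 per time point.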
# [5] = Plasma concentration in CD1 mouse at 30 mg/kg, po at 8 hrs by LC-MS/MS analysis; assay type: ADME, organism-based; set-up: dose 30 mg/kg, route oral
# Summary of the method: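 Mice received a single 10 or 30 mg/kg oral dose. Plasma was sampled at several time points up to 48 h, with EDTA plasma obtained by centrifugation at 1900g, 10 min, 4 °C. Compound was quantified by LC-MS/MS, n = 4.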
# [6] = Plasma concentration in CD1 mouse at 10 mg/kg, po at 4 hrs by LC-MS/MS analysis; assay type: ADME, organism-based; set-up: dose 10 mg/kg, route oral
# Mus musculus [7] = assay: Antialzheimer activity in CD1 mouse assessed as amyloid beta 42 level in brain at 30 mg/kg, po at 24 hrs by ELISA relative to control; assay type: functional
# Summary of the method: (§2)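 Male CD1 SPF mice, fasted overnight, got a single oral dose of 10 or 30 mg/kg. At each time point the right brain hemisphere was homogenized in 0.4% DEA/50 mM NaCl with protease inhibitors and spun at 221300g for 50 min. The supernatant was neutralized with Tris-HCl pH 6.8. Aβ38 or Aβ42 was read by sandwich ELISA with a fluorogenic peroxidase substrate (ex 320/em 420 nm). Results are mean % change versus T = 0 h, n = 4.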
# Mus musculus [8] = assay: Antialzheimer activity in CD1 mouse assessed as amyloid beta 42 level in brain at 10 mg/kg, po at 24 hrs by ELISA relative to control; assay type: functional; summary of the method: as §2
# Mus musculus [9] = assay: Antialzheimer activity in CD1 mouse assessed as amyloid beta 42 level in brain at 10 mg/kg, po at 8 hrs by ELISA relative to control; assay type: functional; summary of the method: as §2
# Mus musculus [10] = assay: Antialzheimer activity in CD1 mouse assessed as amyloid beta 38 level in brain at 30 mg/kg, po at 8 hrs by ELISA relative to control; assay type: functional; summary of the method: as §2
# Mus musculus [11] = assay: Antialzheimer activity in CD1 mouse assessed as amyloid beta 38 level in brain at 10 mg/kg, po at 8 hrs by ELISA relative to control; assay type: functional; summary of the method: as §2
# [12] = Thermodynamic solubility in fed state simulated intestinal fluid; assay type: physicochemical; details: read-out: Therm_solubility
# Summary of the method: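 Thermodynamic solubility was measured in pH 4.0 and pH 7.4 buffers, 0.01 N HCl, and fasted-state and fed-state simulated intestinal fluids (FaSSIF, FeSSIF). Results are in […].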
# hERG (KCNH2) = hERG (KCNH2) (Homo sapiens, UniProt Q12809); assay: Inhibition of human ERG at 3 uM by patch clamp assay
# hERG (KCNH2), sequence (Q12809 whole entry): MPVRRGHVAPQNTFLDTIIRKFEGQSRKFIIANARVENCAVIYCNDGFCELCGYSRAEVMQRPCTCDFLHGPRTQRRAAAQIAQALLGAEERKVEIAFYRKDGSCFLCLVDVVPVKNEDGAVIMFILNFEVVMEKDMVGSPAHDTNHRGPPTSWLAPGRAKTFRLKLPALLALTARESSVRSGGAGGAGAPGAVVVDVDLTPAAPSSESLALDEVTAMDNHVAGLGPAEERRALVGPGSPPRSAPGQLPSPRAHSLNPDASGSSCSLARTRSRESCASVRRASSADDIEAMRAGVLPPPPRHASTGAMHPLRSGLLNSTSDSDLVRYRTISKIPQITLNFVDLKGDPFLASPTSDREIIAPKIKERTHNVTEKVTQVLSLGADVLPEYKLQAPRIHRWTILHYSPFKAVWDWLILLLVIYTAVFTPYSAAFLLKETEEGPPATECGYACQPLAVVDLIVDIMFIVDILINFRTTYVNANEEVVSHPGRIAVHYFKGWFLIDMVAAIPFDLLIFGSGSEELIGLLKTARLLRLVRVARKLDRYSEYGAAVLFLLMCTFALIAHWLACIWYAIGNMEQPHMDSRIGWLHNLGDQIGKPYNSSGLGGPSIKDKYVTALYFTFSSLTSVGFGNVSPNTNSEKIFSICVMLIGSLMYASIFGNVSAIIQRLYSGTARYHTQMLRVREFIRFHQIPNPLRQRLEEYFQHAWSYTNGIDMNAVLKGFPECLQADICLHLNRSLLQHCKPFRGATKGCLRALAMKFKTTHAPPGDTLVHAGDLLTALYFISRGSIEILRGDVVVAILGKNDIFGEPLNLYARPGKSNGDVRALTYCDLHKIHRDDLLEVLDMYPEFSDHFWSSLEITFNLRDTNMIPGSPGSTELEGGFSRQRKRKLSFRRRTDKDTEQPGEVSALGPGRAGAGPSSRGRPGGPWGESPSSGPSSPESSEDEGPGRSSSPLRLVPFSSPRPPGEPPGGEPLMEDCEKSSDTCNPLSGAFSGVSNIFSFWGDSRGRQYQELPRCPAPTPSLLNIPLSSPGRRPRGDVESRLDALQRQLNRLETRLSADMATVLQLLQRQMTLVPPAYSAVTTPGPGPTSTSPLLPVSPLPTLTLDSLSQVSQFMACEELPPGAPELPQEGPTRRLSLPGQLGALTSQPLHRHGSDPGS
# Summary of the method: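 Potassium membrane current was recorded with an automated patch-clamp system at 3 μM, with a vehicle control.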
# [13] = Fraction unbound in human plasma; assay type: ADME, cell-free
# Cytochrome P450 3A4 = Cytochrome P450 3A4 (Homo sapiens, UniProt P08684); assay: Inhibition of CYP3A4 in human liver microsomes using testosterone as substrate; assay type: ADME, Microsome
# Cytochrome P450 3A4, sequence (P08684 whole entry): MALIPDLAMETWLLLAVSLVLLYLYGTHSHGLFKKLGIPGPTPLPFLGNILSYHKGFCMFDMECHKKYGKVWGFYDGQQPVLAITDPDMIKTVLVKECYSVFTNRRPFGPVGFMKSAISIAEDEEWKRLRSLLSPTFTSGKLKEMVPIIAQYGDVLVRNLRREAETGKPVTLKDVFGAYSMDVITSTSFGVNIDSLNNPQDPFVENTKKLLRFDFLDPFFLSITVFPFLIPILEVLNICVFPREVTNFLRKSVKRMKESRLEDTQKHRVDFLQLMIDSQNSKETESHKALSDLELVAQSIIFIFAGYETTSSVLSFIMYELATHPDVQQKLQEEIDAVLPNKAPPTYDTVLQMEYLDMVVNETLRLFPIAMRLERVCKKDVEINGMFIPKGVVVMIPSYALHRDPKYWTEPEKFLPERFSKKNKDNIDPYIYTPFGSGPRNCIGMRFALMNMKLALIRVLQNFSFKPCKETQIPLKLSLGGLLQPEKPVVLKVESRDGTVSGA
# [14] = Plasma concentration in CD1 mouse at 30 mg/kg, po at 4 hrs by LC-MS/MS analysis; assay type: ADME, organism-based; set-up: dose 30 mg/kg, route oral
# Summary of the method: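 Single oral dose to overnight-fasted male CD1 mice in 20% Captisol suspension. Plasma was taken at 4 h by decapitation into EDTA tubes and spun at 1900g for 10 min at 4 °C. Compound was measured by a qualified LC-MS/MS method. Values are geometric means of at least four runs.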
# [15] = target: Gamma-secretase (Homo sapiens) (UniProt Q96BI3+Q9NZ42+Q8WW43+P49768+Q92542+P49810); assay: Inhibition of gamma-secretase in human SK-N-BE(2) cells expressing wild type APP 695 assessed as reduction in total amyloid beta level up to 10 uM after overnight incubation by sandwich immunoassay; assay type: cell-based
# Summary of the method: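 SK-N-BE(2) cells with wild-type APP695 were plated at 10⁴ cells/well in supplemented Ultraculture with test compound at several concentrations. They were incubated overnight at 37 °C, 5% CO₂. Supernatant Aβtotal was measured by AlphaLisa sandwich immunoassay (JRF/AβN/25 capture, biotinylated 4G8). Data are % of the maximum Aβtotal seen without compound.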
# Liver microsomes = assay: Drug metabolism in human liver microsome assessed as reactive metabolite formation by gultathione-trapping assay; assay type: ADME
# Mus musculus [16] = assay: Antialzheimer activity in CD1 mouse assessed as amyloid beta 42 level in brain at 30 mg/kg, po at 48 hrs by ELISA relative to control; assay type: functional
# Summary of the method: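 Male CD1 mice, fasted overnight, received a single 10 or 30 mg/kg oral dose. Brain was sampled at an added 48 h time point. The DEA-soluble brain fraction was neutralized and Aβ42 was measured by sandwich ELISA with fluorogenic read-out. Values are % versus vehicle.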
# Brain = assay: Drug uptake in Sprague-Dawley rat brain at 10 mg/kg, po at 25 hrs by LC-MS/MS analysis; assay type: ADME, organism-based; set-up: dose 10 mg/kg, route oral; details: in vivo, BLD = below limit of detection
# Summary of the method: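 Overnight-fasted male Sprague–Dawley rats (180–220 g) were dosed 10 mg/kg by gastric intubation of a 5 mg/mL suspension in 0.5% methocellulose. Rats were anesthetized with isoflurane, CSF was taken from the cisterna magna, then they were decapitated. Brain compound levels were measured as in the mouse assay. n = 5.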
# Rattus norvegicus [17] = assay: Antialzheimer activity in Sprague-Dawley rat assessed as amyloid beta 42 level in brain at 10 mg/kg, po at 4 hrs by ELISA relative to control; assay type: functional; summary of the method: as §1
# Rattus norvegicus [18] = assay: Antialzheimer activity in Sprague-Dawley rat assessed as amyloid beta 40 level in brain at 10 mg/kg, po at 25 hrs by ELISA relative to control; assay type: functional; summary of the method: as §1
# Rattus norvegicus [19] = assay: Antialzheimer activity in Sprague-Dawley rat assessed as amyloid beta 40 level in CSF at 10 mg/kg, po at 7 hrs by ELISA relative to control; assay type: functional; summary of the method: as §1
# Rattus norvegicus [20] = assay: Antialzheimer activity in Sprague-Dawley rat assessed as amyloid beta 40 level in brain at 10 mg/kg, po at 2 hrs by ELISA relative to control; assay type: functional; summary of the method: as §1
# Canis familiaris = assay: Antialzheimer activity in beagle dog assessed as amyloid beta 42 level in cerebrospinal fluid at 20 mg/kg, po at 24 hrs by ELISA relative to control
smiles,measurement,setting,value
COc1nc(Nc2cccc3c2nc(-c2ccc(F)cc2)n3C)ccc1-n1cnc(C)c1,Activity,Rattus norvegicus [1],127%
same,Activity,Rattus norvegicus [2],506%
same,concentration at 8 h,[3],1.7 µM
same,concentration at 24 h,[4],0.44 µM
same,concentration at 8 h,[5],10.5 µM
same,concentration at 4 h,[6],5.3 µM
same,Activity,Mus musculus [7],77%
same,Activity,Mus musculus [8],94%
same,Activity,Mus musculus [9],50%
same,Activity,Mus musculus [10],156%
same,Activity,Mus musculus [11],124%
same,solubility thermodynamic,[12],20 µg/mL
same,inhibition at 3 µM,hERG (KCNH2),30%
same,fraction unbound,[13],0.0013
same,IC50,Cytochrome P450 3A4,2900 nM
same,concentration at 4 h,[14],19.5 µM
same,inhibition,[15],inactive
same,Drug metabolism,Liver microsomes,Not Active
same,Activity,Mus musculus [16],101%
same,Drug uptake,Brain,BLD
same,Activity,Rattus norvegicus [17],64%
same,Activity,Rattus norvegicus [18],107%
same,Activity,Rattus norvegicus [19],56%
same,Activity,Rattus norvegicus [20],77%
same,Activity,Canis familiaris,89%
